Assay results as given in ChEMBL document CHEMBL3877271, “Antagonizing STAT3 activation with benzo[b]thiophene 1, 1-dioxide based small molecules” (Eur J Med Chem, 2017).
Activity calls are given as the source filed them. The calls are words filed in the database; no cut-off is given here.

Tests used:
MDA-MB-231 [1] = test: Induction of apoptosis in human MDA-MB-231 cells assessed as live cells at 3 uM after 24 hrs by Annexin-V FITC/propidium iodide staining based flow cytometry (reference value: 90.3%); type: functional
MDA-MB-231 [2] = test: Induction of apoptosis in human MDA-MB-231 cells assessed as early apoptotic cells at 3 uM after 24 hrs by Annexin-V FITC/propidium iodide staining based flow cytometry (reference value: 3.8%); type: functional
[3] = Effect on total STAT3 protein level in human MDA-MB-231 cells at 1 to 5 uM after 24 hrs by Western blot method; type: cell-based; conditions: mda-mb-231, 24 h
In short: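 MDA-MB-231 cells treated 24 h, trypsinised and lysed in RIPA buffer (50 mM Tris-HCl pH 7.4, 150 mM NaCl, 0.25% deoxycholate, 1% NP-40, 1 mM EDTA, protease inhibitors). Equal total protein from whole-cell lysates immunoblotted; Stattic 5 µM used as comparator.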

MDA-MB-231 [4] = test: Inhibition of colony formation in human MDA-MB-231 cells up to 6 uM incubated for 24 hrs measured after 14 days by crystal violet staining based assay; type: functional, cell-based
In short: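 Cells plated at 800-1000 per well in 6-well plates. Treated next day with vehicle or 0.5-6 µM for 24 h, then grown 10-14 d until colonies appeared. Stained with crystal violet for 4 h; colonies scored manually.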

A549 = test: Potency index, ratio of stattic IC50 to compound IC50 for human A549 cells; type: functional
MDA-MB-231 [5] = test: Induction of apoptosis in human MDA-MB-231 cells assessed as necrotic cells at 7 uM after 24 hrs by Annexin-V FITC/propidium iodide staining based flow cytometry (reference value: 4.1%); type: functional
MCF7 = test: Potency index, ratio of stattic IC50 to compound IC50 for human MCF7 cells; type: functional
MDA-MB-231 [6] = test: Induction of ROS generation in human MDA-MB-231 cells at 1 uM after 24 hrs by DCFH-DA staining based flow cytometry relative to control; type: functional
In short: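 3 × 10⁵ cells/well in 6-well plates treated 24 h (0, 1, 3, 5 µM). Medium replaced with serum-free medium holding DCFH-DA at 10 µM final, 20 min at 37 °C. Cells washed twice, trypsinised, resuspended in warm PBS and read by flow cytometry.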

MDA-MB-231 [7] = test: Induction of apoptosis in human MDA-MB-231 cells assessed as early apoptotic cells at 1 uM after 24 hrs by Annexin-V FITC/propidium iodide staining based flow cytometry (reference value: 3.8%); type: functional
MDA-MB-231 [8] = test: Induction of apoptosis in human MDA-MB-231 cells assessed as late apoptotic cells at 5 uM after 24 hrs by Annexin-V FITC/propidium iodide staining based flow cytometry (reference value: 1.8%); type: functional
MDA-MB-231 [9] = test: Induction of apoptosis in human MDA-MB-231 cells assessed as early apoptotic cells at 5 uM after 24 hrs by Annexin-V FITC/propidium iodide staining based flow cytometry (reference value: 3.8%); type: functional
MDA-MB-231 [10] = test: Induction of apoptosis in human MDA-MB-231 cells assessed as live cells at 1 uM after 24 hrs by Annexin-V FITC/propidium iodide staining based flow cytometry (reference value: 90.3%); type: functional
[11] = Antiproliferative activity against human MCF7 cells after 72 hrs by MTT assay; type: functional, cell-based; conditions: MCF7, 72 h
In short: (§1)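 Cells in RPMI-1640 with 10% FBS, penicillin/streptomycin, 37 °C, 5% CO₂; seeded 3000-5000 cells/well, left overnight (16 h), then medium replaced with fresh medium holding serial dilutions in triplicate for 72 h. MTT read-out; viability = absorbance of treated/solvent control × 100%. Stattic served as reference.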

MDA-MB-231 [12] = test: Induction of apoptosis in human MDA-MB-231 cells assessed as late apoptotic cells at 1 uM after 24 hrs by Annexin-V FITC/propidium iodide staining based flow cytometry (reference value: 1.8%); type: functional
Mus musculus = test: Toxicity in ICR mouse implanted with mouse 4T1 cells assessed as body weight loss at 10 mg/kg, ip daily for 11 days measured daily during compound dosing; type: organism-based; conditions: in vivo, 264 h
In short: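 4T1-bearing male ICR mice (5 weeks, 6/group), dosed i.p. with PBS/DMSO (8:2) vehicle control. Body weight recorded daily. BI% = (1 − mean treated/mean control body weight) × 100.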

[13] = target: Signal transducer and activator of transcription 3 (Homo sapiens) (UniProt P40763); test: Inhibition of STAT3 dimer DNA binding activity in human MDA-MB-231 nuclear extract at 1 to 5 uM preincubated for 24 hrs followed by addition of [32P]hSIE by electrophoretic mobility shift assay
In short: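 Cells treated 24 h in fresh growth medium. Nuclear extracts of equal total protein incubated with ³²P-labelled hSIE oligonucleotide probe and resolved by EMSA; Stattic 5 µM as comparator.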

MDA-MB-231 [14] = test: Induction of apoptosis in human MDA-MB-231 cells assessed as necrotic cells at 5 uM after 24 hrs by Annexin-V FITC/propidium iodide staining based flow cytometry (reference value: 4.1%); type: functional
MDA-MB-231 [15] = test: Induction of apoptosis in human MDA-MB-231 cells after 24 hrs by Annexin-V FITC/propidium iodide staining based flow cytometry; type: functional, cell-based
[16] = Antitumor activity against mouse 4T1 cells implanted in ICR mouse assessed as tumor growth inhibition at 10 mg/kg, ip daily for 11 consecutive days measured on day 12 relative to control; type: functional; conditions: 4T1, ip, 288 h, read-out: TGI
In short: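 Male ICR mice, 5 weeks old, inoculated with 2 × 10⁶ 4T1 cells at the right armpit. At 24 h, randomised into groups of 6 and dosed i.p.; vehicle PBS/DMSO (8:2) daily for 11 days. Killed day 12; tumours weighed; TI% = (1 − mean treated/mean control weight) × 100. Tumour p-STAT3 and STAT3 assessed by western blot.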

HCT-116 = test: Potency index, ratio of stattic IC50 to compound IC50 for human HCT116 cells; type: functional
MDA-MB-231 [17] = test: Induction of apoptosis in human MDA-MB-231 cells assessed as late apoptotic cells at 7 uM after 24 hrs by Annexin-V FITC/propidium iodide staining based flow cytometry (reference value: 1.8%); type: functional
MDA-MB-231 [18] = test: Induction of apoptosis in human MDA-MB-231 cells assessed as necrotic cells at 3 uM after 24 hrs by Annexin-V FITC/propidium iodide staining based flow cytometry (reference value: 4.1%); type: functional
MDA-MB-231 [19] = test: Induction of apoptosis in human MDA-MB-231 cells assessed as late apoptotic cells at 3 uM after 24 hrs by Annexin-V FITC/propidium iodide staining based flow cytometry (reference value: 1.8%); type: functional
MDA-MB-231 [20] = test: Induction of apoptosis in human MDA-MB-231 cells assessed as live cells at 7 uM after 24 hrs by Annexin-V FITC/propidium iodide staining based flow cytometry (reference value: 90.3%); type: functional
[21] = target: Signal transducer and activator of transcription 3 (Homo sapiens) (UniProt P40763); test: Inhibition of IL-6-stimulated STAT3 phosphorylation in human MDA-MB-231 cells preincubated for 12 hrs followed by IL-6 addition measured after 30 mins by Western blot method; type: cell-based
In short: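 Cells adhered overnight in 6-well plates, then serum-starved. Left untreated or given 1-5 µM for 12 h, then stimulated with IL-6 (25 ng/mL). Harvested 30 min later for western blot of p-STAT3.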

[22] = Antiproliferative activity against human MDA-MB-231 cells after 72 hrs by MTT assay; type: functional, cell-based; conditions: MDA-MB-231, 72 h; in short: as §1

Signal transducer and activator of transcription 3 (Homo sapiens), sequence (P40763 whole entry): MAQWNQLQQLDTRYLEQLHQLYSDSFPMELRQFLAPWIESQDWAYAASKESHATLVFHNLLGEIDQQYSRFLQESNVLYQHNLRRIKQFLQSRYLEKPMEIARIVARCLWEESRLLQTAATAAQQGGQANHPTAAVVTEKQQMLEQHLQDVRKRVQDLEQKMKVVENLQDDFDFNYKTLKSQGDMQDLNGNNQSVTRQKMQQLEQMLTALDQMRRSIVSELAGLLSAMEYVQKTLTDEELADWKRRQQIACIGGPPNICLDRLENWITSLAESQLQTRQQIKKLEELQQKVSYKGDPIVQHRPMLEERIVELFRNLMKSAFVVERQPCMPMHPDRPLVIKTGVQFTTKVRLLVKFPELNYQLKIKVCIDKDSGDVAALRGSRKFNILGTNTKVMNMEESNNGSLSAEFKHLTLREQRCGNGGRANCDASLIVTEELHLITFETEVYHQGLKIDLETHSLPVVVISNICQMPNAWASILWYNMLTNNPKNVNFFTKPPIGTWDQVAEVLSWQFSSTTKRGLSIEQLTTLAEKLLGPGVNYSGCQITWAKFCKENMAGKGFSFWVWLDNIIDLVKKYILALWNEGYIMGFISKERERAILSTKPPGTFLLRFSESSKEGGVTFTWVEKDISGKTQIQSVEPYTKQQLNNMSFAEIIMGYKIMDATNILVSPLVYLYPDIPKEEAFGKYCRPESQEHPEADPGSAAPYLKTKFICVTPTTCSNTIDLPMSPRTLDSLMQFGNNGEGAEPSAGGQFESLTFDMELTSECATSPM

- inhibition [13]: Active
- inhibition [21]: Dose-dependent effect
Structure (SMILES): O=S1(=O)C=Cc2cccc(Nc3cccc(C(F)(F)F)c3)c21
- Activity (MDA-MB-231 [1]): 83.4%
- Activity (MDA-MB-231 [2]): 6.8%
- Activity [3]: Non-Toxic
- inhibition (MDA-MB-231 [4]): Active
- Ratio IC50 (A549): 1.5 - 12
- Activity (MDA-MB-231 [5]): 6.9%
- Ratio IC50 (MCF7): 1.5 - 12
- fold change (FC) (MDA-MB-231 [6]): 1.37
- Activity (MDA-MB-231 [7]): 6.3%
- Activity (MDA-MB-231 [8]): 7.2%
- Activity (MDA-MB-231 [9]): 10.3%
- Activity (MDA-MB-231 [10]): 84.2%
- IC50 [11]: 750 nM
- Activity (MDA-MB-231 [12]): 3.4%
- Activity (Mus musculus): Non-Toxic
- Activity (MDA-MB-231 [14]): 7.2%
- Activity (MDA-MB-231 [15]): Dose-dependent effect
- inhibition in vivo at 10 mg/kg [16]: 61%
- Ratio IC50 (HCT-116): 1.5 - 12
- Activity (MDA-MB-231 [17]): 8.7%
- Activity (MDA-MB-231 [18]): 5.8%
- Activity (MDA-MB-231 [19]): 4.1%
- Activity (MDA-MB-231 [20]): 72.2%
- IC50 [22]: 680 nM
